Test results reported in ChEMBL document CHEMBL5030505, “Assessment of NR4A Ligands That Directly Bind and Modulate the Orphan Nuclear Receptor Nurr1” (J Med Chem, 2020).
Active and inactive are the calls of the source.

Tests used:
Type in all cases: cell-based
[1] = target: Nuclear receptor subfamily 4 group A member 2 (Homo sapiens) (UniProt P43354); experiment: Modulation of full length human Nurr1 expressed in SK-N-BE(2) cells co-transfected with RXRalpha and luciferase reporter plasmid harboring NBRE response element assessed as increase in luciferase activity at 1.95 to 125 uM incubated for 18 hrs by luciferase reporter gene assay; conditions: SKNBE2, filed as modulator, dose 1.95-125 µM
How it was run: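 SK-N-BE(2)-C cells were kept in 1:1 EMEM/F12 with 10% FBS at 37°C and 5% CO2. They were cotransfected with full-length Nurr1 (1 μg), full-length RXRα (1 μg) and 3xNBRE- or 3xNurRE-luc reporter (6 μg) for 18 h, replated at 10,000 cells/well for 4 h, and then treated with ligand or vehicle in quadruplicate for 18 h. The readout was luciferase luminescence as fold over vehicle, reported as mean ± s.e.m. (n=4) from 2 independent experiments, one-way ANOVA.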

[2] = target: Nuclear receptor subfamily 4 group A member 2 (Homo sapiens) (UniProt P43354); experiment: Modulation of full length human Nurr1 expressed in SKNBE(2) cells co-transfected with luciferase reporter plasmid harboring NBRE response element assessed as increase in luciferase activity incubated for 18 hrs by luciferase reporter-gene assay; conditions: SKNBE2, filed as modulator
How it was run: (§1)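 Transfection of SK-N-BE(2)-C cells (1:1 EMEM/F12, 10% FBS, 37°C, 5% CO2) used full-length Nurr1 alone (2 μg, no RXRα) with 3xNBRE- or 3xNurRE-luciferase reporter (6 μg) for 18 h. Cells were replated at 10,000/well for 4 h, then exposed to ligand or vehicle in quadruplicate for 18 h. Luminescence was expressed as fold over vehicle, as mean ± s.e.m. (n=4) from 2 independent experiments, one-way ANOVA against vehicle.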

[3] = tested on: SKNBE2; experiment: Modulation of Gal4-fused VP16 expressed in SKNBE(2) cells co-transfected with UAS repoter gene assessed as increase in luciferase activity upto 15 uM incubated for 18 hrs by luciferase reporter gene assay; conditions: Human alphaherpesvirus 2, filed as modulator, dose microM <=15, time 18.0 hrs
How it was run: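 Cells in 10-cm dishes were transfected with Gal4-VP16 expression plasmid (2 μg) plus 5xUAS-luciferase reporter (2 μg) for 18 h. They were replated at 10,000 cells/well for 4 h, then given ligand or vehicle (water, ethanol or DMSO) in quadruplicate for 18 h. Luciferase was read with Britelite Plus. Fold change is versus vehicle-treated cells, with one-way ANOVA versus vehicle.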

[4] = target: Nuclear receptor subfamily 4immunitygroup A member 1 (Homo sapiens) (UniProt P22736); experiment: Modulation of full length human Nur77 expressed in PC12 cells co-transfected with RXRalpha and luciferase reporter plasmid harboring NurRE response element assessed as increase in luciferase activity incubated for 18 by luciferase reporter gene assay; conditions: PC-12, filed as modulator, time 18.0 hrs
How it was run: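 Cells seeded at 1.5 million per 10-cm dish. Next day they were transfected (Lipofectamine 2000) with full-length Nur77 or NOR-1 expression plasmid, either alone (2 μg) or 1 μg plus full-length RXRα (1 μg), and 3xNBRE- or 3xNurRE-luciferase reporter (6 μg), 18 h. Cells replated at 10,000/well, 4 h, then ligand dose response added in quadruplicate for 18 h. Luciferase luminescence read.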

[5] = target: Nuclear receptor subfamily 4 group A member 2 (Homo sapiens) (UniProt P43354); experiment: Modulation of full length human Nurr1 expressed in HEK293T cells co-transfected with luciferase reporter plasmid harboring NBRE response element assessed as decrease in luciferase activity at 1.95 to 125 uM incubated for 18 hrs by luciferase reporter gene assay; conditions: filed as modulator, dose 1.95-125 µM
How it was run: (§2)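 Full-length Nurr1 plasmid, alone (2 μg) or 1 μg plus full-length RXRα (1 μg), cotransfected with 3xNBRE- or 3xNurRE-luciferase reporter (6 μg) using Lipofectamine 2000, 18 h. Cells replated at 10,000/well for 4 h. Four ligand concentrations, or vehicle (water, ethanol or DMSO), added in quadruplicate for 18 h. Luciferase read. Fold change vs vehicle, mean ± s.e.m., one-way ANOVA vs vehicle.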

[6] = target: Nuclear receptor subfamily 4 group A member 2 (Homo sapiens) (UniProt P43354); experiment: Modulation of full length human Nurr1 expressed in HEK293T cells co-transfected with RXRalpha and luciferase reporter plasmid harboring NurRE response element assessed as decrease in luciferase activity at 1.95 to 125 uM incubated for 18 hrs by luciferase reporter gene assay; conditions: filed as modulator, dose 1.95-125 µM; how it was run: as §2
[7] = target: Nuclear receptor subfamily 4 group A member 2 (Homo sapiens) (UniProt P43354); experiment: Modulation of full length human Nurr1 expressed in PC12 cells co-transfected with RXRalpha and luciferase reporter plasmid harboring NurRE response element assessed as decrease in luciferase activity at 1.95 to 125 uM incubated for 18 hrs by luciferase reporter gene assay; conditions: PC-12, filed as modulator, dose 1.95-125 µM
How it was run: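 PC12 cells were grown at 37°C and 5% CO2 in […] medium with 15% horse serum and 2.5% FBS. They were transfected with full-length Nurr1 (1 μg) plus full-length RXRα (1 μg) and 3xNBRE- or 3xNurRE-luciferase reporter (6 μg) for 18 h, then replated at 10,000 cells/well for 4 h. Ligand or vehicle (water, ethanol or DMSO) was added in quadruplicate for 18 h. Luminescence was read as fold change over vehicle. Results are mean ± s.e.m., n=4, from 2 independent experiments, analysed by one-way ANOVA against vehicle.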

[8] = target: Nuclear receptor subfamily 4 group A member 3 (Homo sapiens) (UniProt Q92570); experiment: Modulation of full length human NOR1 expressed in PC12 cells co-transfected with luciferase reporter plasmid harboring NBRE response element assessed as increase in luciferase activity incubated for 18 by luciferase reporter gene assay; conditions: PC-12, filed as modulator, time 18.0 hrs
How it was run: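 Full-length NOR-1 plasmid was transfected via Lipofectamine 2000, either alone (2 μg) or at 1 μg with full-length RXRα (1 μg). It was paired with a 3xNBRE or 3xNurRE luciferase reporter (6 μg), 8 μg total DNA, for 18 h. Cells were replated at 10,000/well for 4 h, then given a full ligand dose response or vehicle in quadruplicate for 18 h. Luciferase was read; no EC50/IC50 was fitted.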

[9] = target: Nuclear receptor subfamily 4 group A member 2 (Homo sapiens) (UniProt P43354); experiment: Modulation of full length human Nurr1 expressed in PC12 cells co-transfected with luciferase reporter plasmid harboring NBRE response element assessed as decrease in luciferase activity at 1.95 to 125 uM incubated for 18 hrs by luciferase reporter gene assay; conditions: PC-12, filed as modulator, dose 1.95-125 µM
How it was run: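 Here PC12 cells (FK-12 medium, 15% horse serum, 2.5% FBS, 37°C, 5% CO2) received full-length Nurr1 (2 μg) without RXRα, plus 3xNBRE- or 3xNurRE-luciferase reporter (6 μg), for 18 h. Cells were replated at 10,000/well for 4 h, then treated with ligand or vehicle in quadruplicate for 18 h. Luciferase luminescence was normalized to vehicle-treated cells. Results are mean ± s.e.m. (n=4) from 2 independent experiments, with one-way ANOVA against vehicle.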

[10] = target: Nuclear receptor subfamily 4 group A member 2 (Homo sapiens) (UniProt P43354); experiment: Modulation of full length human Nurr1 expressed in HEK293T cells co-transfected with RXRalpha and luciferase reporter plasmid harboring NurRE response element assessed as increase in luciferase activity incubated for 18 hrs by luciferase reporter-gene assay; conditions: filed as modulator; how it was run: as §2
[11] = target: Nuclear receptor subfamily 4 group A member 2 (Homo sapiens) (UniProt P43354); experiment: Modulation of full length human Nurr1 expressed in SK-N-BE(2) cells co-transfected with luciferase reporter plasmid harboring NurRE response element assessed as increase in luciferase activity at 1.95 to 125 uM incubated for 18 hrs by luciferase reporter gene assay; conditions: SKNBE2, filed as modulator, dose 1.95-125 µM; how it was run: as §1

Measured: Activity

Chain of Nuclear receptor subfamily 4 group A member 2 (Homo sapiens) (P43354 whole entry): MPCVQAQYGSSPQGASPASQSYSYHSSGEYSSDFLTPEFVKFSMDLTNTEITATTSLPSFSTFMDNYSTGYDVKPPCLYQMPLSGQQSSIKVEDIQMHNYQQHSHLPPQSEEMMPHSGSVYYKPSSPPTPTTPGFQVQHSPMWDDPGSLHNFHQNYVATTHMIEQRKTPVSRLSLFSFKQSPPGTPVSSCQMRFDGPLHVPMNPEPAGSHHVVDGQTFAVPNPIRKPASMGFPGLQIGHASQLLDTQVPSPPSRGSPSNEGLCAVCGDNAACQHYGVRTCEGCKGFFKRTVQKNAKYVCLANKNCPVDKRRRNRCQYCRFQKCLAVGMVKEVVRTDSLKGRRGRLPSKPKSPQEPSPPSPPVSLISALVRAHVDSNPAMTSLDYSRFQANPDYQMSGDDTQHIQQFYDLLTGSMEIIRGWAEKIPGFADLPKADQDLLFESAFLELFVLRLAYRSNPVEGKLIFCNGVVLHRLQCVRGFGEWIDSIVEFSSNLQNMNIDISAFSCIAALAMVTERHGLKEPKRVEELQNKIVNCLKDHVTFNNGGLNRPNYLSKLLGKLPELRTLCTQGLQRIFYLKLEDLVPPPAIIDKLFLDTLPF
Chain of Nuclear receptor subfamily 4 group A member 3 (Homo sapiens) (Q92570 whole entry): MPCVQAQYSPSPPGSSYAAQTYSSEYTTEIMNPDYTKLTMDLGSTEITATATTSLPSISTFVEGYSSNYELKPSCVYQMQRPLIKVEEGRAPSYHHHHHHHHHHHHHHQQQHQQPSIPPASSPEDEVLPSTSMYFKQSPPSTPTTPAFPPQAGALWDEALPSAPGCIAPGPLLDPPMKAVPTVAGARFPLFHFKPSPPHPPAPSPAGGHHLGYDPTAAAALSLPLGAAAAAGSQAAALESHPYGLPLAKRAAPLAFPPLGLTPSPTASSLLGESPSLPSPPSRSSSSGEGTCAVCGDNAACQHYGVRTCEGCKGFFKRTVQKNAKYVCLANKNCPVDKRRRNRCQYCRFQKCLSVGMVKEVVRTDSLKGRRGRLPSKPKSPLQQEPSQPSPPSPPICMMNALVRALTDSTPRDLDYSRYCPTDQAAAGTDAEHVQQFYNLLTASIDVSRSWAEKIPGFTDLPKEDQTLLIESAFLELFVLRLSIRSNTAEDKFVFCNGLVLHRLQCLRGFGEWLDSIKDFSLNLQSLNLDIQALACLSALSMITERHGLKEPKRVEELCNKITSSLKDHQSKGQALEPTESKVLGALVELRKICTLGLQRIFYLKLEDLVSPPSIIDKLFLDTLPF
Chain of Nuclear receptor subfamily 4immunitygroup A member 1 (Homo sapiens) (P22736 whole entry): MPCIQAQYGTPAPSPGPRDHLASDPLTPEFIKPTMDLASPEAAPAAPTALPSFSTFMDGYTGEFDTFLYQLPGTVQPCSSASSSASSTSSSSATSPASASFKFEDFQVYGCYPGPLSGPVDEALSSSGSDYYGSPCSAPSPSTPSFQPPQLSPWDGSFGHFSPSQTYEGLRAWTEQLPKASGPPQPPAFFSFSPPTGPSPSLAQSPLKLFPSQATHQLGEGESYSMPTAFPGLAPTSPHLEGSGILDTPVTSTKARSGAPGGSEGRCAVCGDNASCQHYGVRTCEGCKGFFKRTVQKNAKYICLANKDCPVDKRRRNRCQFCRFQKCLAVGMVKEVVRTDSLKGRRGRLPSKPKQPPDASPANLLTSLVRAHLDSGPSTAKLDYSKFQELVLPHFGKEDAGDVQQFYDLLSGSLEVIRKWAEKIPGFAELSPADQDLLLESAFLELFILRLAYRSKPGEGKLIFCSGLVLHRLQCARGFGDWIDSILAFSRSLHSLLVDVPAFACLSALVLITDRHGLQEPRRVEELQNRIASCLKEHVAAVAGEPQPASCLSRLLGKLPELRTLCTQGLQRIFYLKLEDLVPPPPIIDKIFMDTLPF

CCN(CC)Cc1cc(Nc2ccnc3cc(Cl)ccc23)ccc1O [AMODIAQUINE]
active: [1] | [2] Dose-Dependent Effect | [3] | [4] Dose-Dependent Effect | [5] | [6] | [7] | [8] Dose-Dependent Effect | [9] | [10] Dose-Dependent Effect | [11]

CCN(CC)CCCC(C)Nc1ccnc2cc(Cl)ccc12 (stereo unspecified) [CHLOROQUINE]
active: [1] | [2] Dose-Dependent Effect | [3] | [4] Dose-Dependent Effect | [5] | [6] | [7] | [8] Dose-Dependent Effect | [9] | [10] Dose-Dependent Effect | [11]

CCCCCCCC(=O)c1c(O)cc(O)cc1CC(=O)OCC [CYTOSPORONE B]
active: [2] Dose-Dependent Effect | [4] Dose-Dependent Effect | [8] Dose-Dependent Effect | [10] Dose-Dependent Effect
